Experimental data of several laboratories.
Each line is one published result; the experiments were not run side by side.
Target: Serine/threonine-protein kinase BRSK1 (BRSK1, Homo sapiens, UniProt Q8TDC3)
One construct used (Q8TDC3 1-778): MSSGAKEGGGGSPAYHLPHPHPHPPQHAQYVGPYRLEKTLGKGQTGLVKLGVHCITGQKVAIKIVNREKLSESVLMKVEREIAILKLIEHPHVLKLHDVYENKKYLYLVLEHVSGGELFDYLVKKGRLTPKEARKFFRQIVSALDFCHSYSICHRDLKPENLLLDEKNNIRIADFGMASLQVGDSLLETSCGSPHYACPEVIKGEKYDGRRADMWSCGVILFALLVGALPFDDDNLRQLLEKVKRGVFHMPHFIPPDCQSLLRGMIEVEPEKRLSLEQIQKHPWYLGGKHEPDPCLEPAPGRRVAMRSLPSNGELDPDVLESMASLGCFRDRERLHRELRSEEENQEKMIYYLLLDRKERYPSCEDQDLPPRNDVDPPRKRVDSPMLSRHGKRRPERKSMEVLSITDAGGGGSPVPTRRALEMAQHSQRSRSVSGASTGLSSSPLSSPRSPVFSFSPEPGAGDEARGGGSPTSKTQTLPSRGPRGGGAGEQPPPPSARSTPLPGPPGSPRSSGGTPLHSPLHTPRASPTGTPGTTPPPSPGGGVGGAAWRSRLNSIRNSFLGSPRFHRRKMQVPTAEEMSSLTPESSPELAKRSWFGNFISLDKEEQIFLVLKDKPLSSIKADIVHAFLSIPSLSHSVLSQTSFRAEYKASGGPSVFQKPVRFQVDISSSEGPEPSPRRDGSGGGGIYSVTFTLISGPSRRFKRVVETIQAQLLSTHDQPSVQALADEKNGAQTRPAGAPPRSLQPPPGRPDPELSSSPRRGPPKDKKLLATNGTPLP

Structure (SMILES)	assay	setting	measurement	result
CCCCC(=O)Nc1ccc(-c2ccc3ncn(CCC)c(=O)c3c2)cn1	binding, competition with immobilised ligand	0.5 µM	remaining binding	100%
Cc1ccc(NC(=O)c2ccnc(C(F)(F)F)c2)cc1-c1cc(OCCO)nc(N2CCOCC2)c1	binding	1 µM	remaining binding	93%
COc1ccc2oc(-c3ccc4nc(N)oc4c3)c/c(=N\c3ccccc3NC(=O)CCN)c2c1	binding	1 µM	remaining binding	103%
COc1ccc2[nH]c3c4[nH]c5ccc(OC)cc5c4c4c(c3c2c1)C(=O)NC4=O	binding	1 µM	remaining binding	10%
CO[C@@H]1[C@H](N(C)C(=O)c2ccccc2)C[C@H]2O[C@]1(C)n1c3ccccc3c3c4c(c5c6ccccc6n2c5c31)C(=O)NC4	enzyme activity, inhibitor	1 µM	inhibition	48%
C#Cc1cc(-c2cc(Nc3nc(N[C@@H](C)c4ccc(F)cn4)ncc3Cl)n[nH]2)ccc1C=O	enzyme activity, inhibitor	0.2 µM	inhibition	10.3%
C=CC(=O)N1CCC([C@@H]2CCNc3c(C(N)=O)c(-c4ccc(Oc5ccccc5)cc4)nn32)CC1	enzyme activity, inhibitor	1 µM	inhibition	0%
C1=C/COCc2cc(ccc2OCCN2CCCC2)Nc2nccc(n2)-c2cccc(c2)COC/1	binding	0.1 µM	remaining binding	99%
